The source made the active and inactive calls. The calls are words filed in the database; no cut-off is given here.
Assays:
[1] = system: MOVAS; experiment: Cell cycle arrest in mouse MOVAS cells assessed as effect on G2/M-phase cell population by flow cytometry; format: functional, cell-based
Summary of the method: (§1)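 MOVAS mouse aortic SMCs (about 2–5×10^6) harvested by trypsin, washed twice in PBS, fixed overnight at 4 °C in cold 70% ethanol, then stained 2 h in the dark with RNase A (0.3 mg) and propidium iodide (0.015 mg). Cell-cycle phase distribution read by flow cytometry. Data are mean ± SD, compared by two-tailed t-test.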

[2] = Induction of apoptosis in mouse MOVAS cells assessed as late apoptotic cells by flow cytometry; format: functional
Summary of the method: (§2)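 Trypsinized MOVAS cells stained with a PE Annexin V apoptosis detection kit and analysed by flow cytometry, which separated early and late apoptotic populations. Mean ± SD; two-tailed Student's t-test.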

[3] = Induction of apoptosis in mouse MOVAS cells assessed as early apoptotic cells by flow cytometry; format: functional; summary of the method: as §2
[4] = system: MOVAS; experiment: Cell cycle arrest in mouse MOVAS cells assessed as effect on G0/G1-phase cell population by flow cytometry; format: functional, cell-based; summary of the method: as §1
[5] = system: MOVAS; experiment: Cell cycle arrest in mouse MOVAS cells assessed as effect on S-phase cell population by flow cytometry; format: functional, cell-based; summary of the method: as §1
[6] = target: Histone-lysine N-methyltransferase EZH2 (Mus musculus) (UniProt Q61188); experiment: Inhibition of EZH2 in mouse MOVAS cells assessed as reduction in cell count at 5 uM measured after 48 hrs in presence of MEK1 inhibitor PD98059 by cell counting method; format: cell-based
Histone-lysine N-methyltransferase EZH2 (Mus musculus), sequence (Q61188 whole entry): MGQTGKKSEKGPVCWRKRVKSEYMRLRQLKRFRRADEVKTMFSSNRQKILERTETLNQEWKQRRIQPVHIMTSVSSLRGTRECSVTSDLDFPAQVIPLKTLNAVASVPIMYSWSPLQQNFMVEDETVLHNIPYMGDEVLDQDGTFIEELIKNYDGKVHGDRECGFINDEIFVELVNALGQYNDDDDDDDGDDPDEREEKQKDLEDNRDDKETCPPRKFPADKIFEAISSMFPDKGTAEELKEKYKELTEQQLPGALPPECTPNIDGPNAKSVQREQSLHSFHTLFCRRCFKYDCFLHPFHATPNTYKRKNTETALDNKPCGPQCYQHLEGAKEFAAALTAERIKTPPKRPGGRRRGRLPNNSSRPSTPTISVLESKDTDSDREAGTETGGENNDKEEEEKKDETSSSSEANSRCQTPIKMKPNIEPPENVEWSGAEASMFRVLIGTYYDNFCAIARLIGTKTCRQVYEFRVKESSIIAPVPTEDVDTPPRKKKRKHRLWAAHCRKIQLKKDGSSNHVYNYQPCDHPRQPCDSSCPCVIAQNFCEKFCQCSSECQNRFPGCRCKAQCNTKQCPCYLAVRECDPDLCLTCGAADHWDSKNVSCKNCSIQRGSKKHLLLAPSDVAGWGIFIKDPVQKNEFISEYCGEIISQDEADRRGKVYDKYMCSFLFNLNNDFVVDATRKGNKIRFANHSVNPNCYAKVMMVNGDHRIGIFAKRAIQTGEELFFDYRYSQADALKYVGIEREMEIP
Summary of the method: (§3)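 MOVAS cells serum-starved 12 h in DMEM/high glucose, then 2×10^5 cells seeded in six-well plates in medium with 10% FBS. Trypsinized at 12, 24, 36 and 48 h and counted by a single blinded observer. Three replicate wells (n = 3); mean ± SD, two-tailed t-test.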

[7] = target: Histone-lysine N-methyltransferase EZH2 (Mus musculus) (UniProt Q61188); experiment: Inhibition of EZH2 in mouse MOVAS cells over-expressing AKT assessed as reduction in cell count at 5 uM by light microscopy; format: cell-based
Summary of the method: (§4)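 Mouse MOVAS VSMCs imaged by light microscopy after 48 h of the indicated treatments (scale bar 200 μm). Lentivirally modified cells were selected with puromycin 2 μg/ml after 48 h infection. Treatments were inhibitor 5 μM, DMSO vehicle, or PD98059 50 μM.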

[8] = target: Histone-lysine N-methyltransferase EZH2 (Mus musculus) (UniProt Q61188); experiment: Inhibition of EZH2 in mouse MOVAS cells assessed as reduction in cell count at 5 uM measured after 48 hrs in presence of MEK1 inhibitor PD98059 by light microscopy; format: cell-based; summary of the method: as §4
[9] = target: Histone-lysine N-methyltransferase EZH2 (Mus musculus) (UniProt Q61188); experiment: Inhibition of EZH2 in mouse MOVAS cells assessed as increase in LC3-II accumulation at 5 uM measured after 24 hrs in presence of MEK1 inhibitor PD98059 by Western blot analysis; format: cell-based
Summary of the method: (§5)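 Total protein from MOVAS cells extracted in RIPA buffer. 20 μg per lane resolved by SDS-PAGE and transferred to PVDF. Blocked in 5% non-fat milk, primary antibody overnight at 4 °C, then peroxidase-conjugated secondary and chemiluminescence imaging. Normalized to GAPDH or β-actin loading control. n = 4; mean ± SD versus DMSO, two-tailed t-test.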

[10] = target: Histone-lysine N-methyltransferase EZH2 (Mus musculus) (UniProt Q61188); experiment: Inhibition of EZH2 in mouse MOVAS cells assessed as reduction in H3K27me3 level at 5 uM measured after 24 hrs by Western blot analysis; format: cell-based; summary of the method: as §5
[11] = target: Histone-lysine N-methyltransferase EZH2 (Mus musculus) (UniProt Q61188); experiment: Inhibition of EZH2 in mouse MOVAS cells over-expressing AKT assessed as increase in LC3-II expression at 5 uM measured after 24 hrs by Western blot analysis; format: cell-based; summary of the method: as §5
[12] = target: Histone-lysine N-methyltransferase EZH2 (Mus musculus) (UniProt Q61188); experiment: Inhibition of EZH2 in mouse MOVAS cells assessed as reduction in AKT phosphorylation at 5 uM measured after 24 hrs by Western blot analysis; format: cell-based; summary of the method: as §5
[13] = target: Histone-lysine N-methyltransferase EZH2 (Mus musculus) (UniProt Q61188); experiment: Inhibition of EZH2 in mouse MOVAS cells assessed as effect on AMPKalpha phosphorylation at 5 uM measured after 24 hrs by Western blot analysis; format: cell-based; summary of the method: as §5
[14] = target: Histone-lysine N-methyltransferase EZH2 (Mus musculus) (UniProt Q61188); experiment: Inhibition of EZH2 in mouse MOVAS cells transfected with shATG7 assessed as increase in LC3-II expression at 5 uM by Western blot analysis; format: cell-based; summary of the method: as §5
[15] = target: Histone-lysine N-methyltransferase EZH2 (Mus musculus) (UniProt Q61188); experiment: Inhibition of EZH2 in mouse MOVAS cells transfected with shATG5 assessed as increase in LC3-II expression at 5 uM by Western blot analysis; format: cell-based; summary of the method: as §5
[16] = target: Histone-lysine N-methyltransferase EZH2 (Mus musculus) (UniProt Q61188); experiment: Inhibition of EZH2 in mouse MOVAS cells assessed as appearance of double-membraned vacuole containing fragments of cytoplasmic component in presence of rapamycin by transmission electron microscopy; format: cell-based
Summary of the method: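 MOVAS cells treated with inhibitor or lentivirus, with rapamycin at 150 nM. Fixed in cold 2.5% glutaraldehyde for 30 min, then further fixed overnight at 4 °C, dehydrated in ethanol and acetone, and embedded in epoxy resin. 60-nm sections stained with uranyl acetate and lead citrate and imaged by TEM for double-membraned autophagic vacuoles.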

[17] = system: MOVAS; experiment: Cell cycle arrest in mouse MOVAS cells assessed as effect on G2/M-phase cell population at 5 uM by flow cytometry; format: functional, cell-based; summary of the method: as §1
[18] = target: Histone-lysine N-methyltransferase EZH2 (Mus musculus) (UniProt Q61188); experiment: Inhibition of EZH2 in mouse MOVAS cells assessed as effect on mTOR phosphorylation at 5 uM measured after 24 hrs by Western blot analysis; format: cell-based; summary of the method: as §5
[19] = system: MOVAS; experiment: Cell cycle arrest in mouse MOVAS cells assessed as effect on G0/G1-phase cell population at 5 uM by flow cytometry; format: functional, cell-based; summary of the method: as §1
[20] = system: MOVAS; experiment: Cell cycle arrest in mouse MOVAS cells assessed as effect on S-phase cell population at 5 uM by flow cytometry; format: functional, cell-based; summary of the method: as §1
[21] = target: Histone-lysine N-methyltransferase EZH2 (Mus musculus) (UniProt Q61188); experiment: Inhibition of EZH2 in mouse MOVAS cells transfected with shATG7 assessed as reduction in cell count at 5 uM measured up to 48 hrs by cell counting method; format: cell-based; summary of the method: as §3
[22] = target: Histone-lysine N-methyltransferase EZH2 (Mus musculus) (UniProt Q61188); experiment: Inhibition of EZH2 in mouse MOVAS cells over-expressing AKT assessed as reduction in cell count at 5 uM by cell counting method; format: cell-based; summary of the method: as §3
[23] = target: Histone-lysine N-methyltransferase EZH2 (Mus musculus) (UniProt Q61188); experiment: Inhibition of EZH2 in mouse MOVAS cells assessed as elevation of LC3-II expression at 5 uM in presence of chloroquine by Western blot analysis; format: cell-based; summary of the method: as §5
[24] = target: Histone-lysine N-methyltransferase EZH2 (Mus musculus) (UniProt Q61188); experiment: Inhibition of EZH2 in mouse MOVAS cells assessed as increase in ERK1/2 phosphorylation at 5 uM measured after 6 hrs in presence of MEK1 inhibitor PD98059 by Western blot analysis; format: cell-based; summary of the method: as §5
[25] = target: Histone-lysine N-methyltransferase EZH2 (Mus musculus) (UniProt Q61188); experiment: Inhibition of EZH2 in mouse MOVAS cells transfected with shATG7 assessed as reduction in cell count at 5 uM measured after 48 hrs by light microscopy; format: cell-based; summary of the method: as §4
[26] = target: Histone-lysine N-methyltransferase EZH2 (Mus musculus) (UniProt Q61188); experiment: Inhibition of EZH2 in mouse MOVAS cells assessed as increase in ERK1/2 phosphorylation at 5 uM measured after 6 hrs by Western blot analysis; format: cell-based; summary of the method: as §5
[27] = target: Histone-lysine N-methyltransferase EZH2 (Mus musculus) (UniProt Q61188); experiment: Inhibition of EZH2 in mouse MOVAS cells assessed as reduction in H3K27me2 level at 5 uM measured after 24 hrs by Western blot analysis; format: cell-based; summary of the method: as §5
[28] = Induction of apoptosis in mouse MOVAS cells assessed as late apoptotic cells at 5 uM by flow cytometry; format: functional; summary of the method: as §2
[29] = target: Histone-lysine N-methyltransferase EZH2 (Mus musculus) (UniProt Q61188); experiment: Inhibition of EZH2 in mouse MOVAS cells assessed as increase in ATG7 expression at 5 uM measured after 24 hrs by Western blot analysis; format: cell-based; summary of the method: as §5
[30] = target: Histone-lysine N-methyltransferase EZH2 (Mus musculus) (UniProt Q61188); experiment: Inhibition of EZH2 in mouse MOVAS cells over-expressing AKT assessed as reduction in H3K27me3 level at 5 uM measured after 24 hrs by Western blot analysis; format: cell-based; summary of the method: as §5
[31] = target: Histone-lysine N-methyltransferase EZH2 (Mus musculus) (UniProt Q61188); experiment: Inhibition of EZH2 in mouse MOVAS cells assessed as increase in ATG5 expression at 5 uM measured after 24 hrs by Western blot analysis; format: cell-based; summary of the method: as §5
[32] = target: Histone-lysine N-methyltransferase EZH2 (Mus musculus) (UniProt Q61188); experiment: Inhibition of EZH2 in mouse MOVAS cells assessed as effect on S6 phosphorylation at 5 uM measured after 24 hrs by Western blot analysis; format: cell-based; summary of the method: as §5
[33] = target: Histone-lysine N-methyltransferase EZH2 (Mus musculus) (UniProt Q61188); experiment: Inhibition of EZH2 in mouse MOVAS cells assessed as cell injury at 5 uM measured after 48 hrs by LDH release assay; format: cell-based
Summary of the method: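 Mouse MOVAS VSMCs exposed to inhibitor for 48 h. Cell injury quantified as percentage of injured cells from released LDH using a cytotoxicity LDH kit. n = 6; mean ± SD versus DMSO, two-tailed t-test.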

[34] = target: Histone-lysine N-methyltransferase EZH2 (Mus musculus) (UniProt Q61188); experiment: Inhibition of EZH2 in mouse MOVAS cells assessed as reduction in cell number at 5 uM measured at 24 hrs by cell counting method; format: cell-based; summary of the method: as §3
[35] = target: Histone-lysine N-methyltransferase EZH2 (Mus musculus) (UniProt Q61188); experiment: Inhibition of EZH2 in mouse MOVAS cells assessed as elevation of LC3-II expression at 5 uM in presence of chloroquine and rapamycin by Western blot analysis; format: cell-based; summary of the method: as §5
[36] = target: Histone-lysine N-methyltransferase EZH2 (Mus musculus) (UniProt Q61188); experiment: Inhibition of EZH2 in mouse VSMC cells assessed as reduction in cell count at 5 uM for 24 hrs by light microscopic analysis; format: cell-based; settings: MOVAS
[37] = target: Histone-lysine N-methyltransferase EZH2 (Mus musculus) (UniProt Q61188); experiment: Inhibition of EZH2 in mouse MOVAS cells over-expressing AKT assessed as reduction in H3K27me2 level at 5 uM measured after 24 hrs by Western blot analysis; format: cell-based; summary of the method: as §5
[38] = target: Histone-lysine N-methyltransferase EZH2 (Mus musculus) (UniProt Q61188); experiment: Inhibition of EZH2 in mouse MOVAS cells assessed as elevation of LC3-II expression at 5 uM by Western blot analysis; format: cell-based; summary of the method: as §5
[39] = target: Histone-lysine N-methyltransferase EZH2 (Mus musculus) (UniProt Q61188); experiment: Inhibition of EZH2 in mouse MOVAS cells transfected with shATG5 assessed as reduction in cell count at 5 uM measured after 48 hrs by light microscopy; format: cell-based; summary of the method: as §4
[40] = target: Histone-lysine N-methyltransferase EZH2 (Mus musculus) (UniProt Q61188); experiment: Inhibition of EZH2 in mouse MOVAS cells transfected with shATG5 assessed as reduction in cell count at 5 uM measured up to 48 hrs by cell counting method; format: cell-based; summary of the method: as §3
[41] = Induction of apoptosis in mouse MOVAS cells assessed as early apoptotic cells at 5 uM by flow cytometry; format: functional; summary of the method: as §2

SMILES: C[S+](C)[O-] [DIMETHYL SULFOXIDE]
- Activity [1]: inactive
- Activity [2]: 5.96%
- Activity [3]: 9.76%
- Activity [4]: inactive
- Activity [5]: inactive

SMILES: CCCc1cc(C)[nH]c(=O)c1CNC(=O)c1cc(-c2ccc(N3CCN(C(C)C)CC3)nc2)cc2c1cnn2C(C)C
- inhibition [6]: inactive
- inhibition [7]: Active
- inhibition [8]: inactive
- inhibition [9]: inactive
- inhibition [10]: Active
- inhibition [11]: Active
- inhibition [12]: Active
- inhibition [13]: inactive
- inhibition [14]: inactive
- inhibition [15]: inactive
- inhibition [16]: Active
- Activity [17]: inactive
- inhibition [18]: inactive
- Activity [19]: inactive
- Activity [20]: inactive
- inhibition [21]: inactive
- inhibition [22]: Active
- inhibition [23]: Active
- inhibition [24]: inactive
- inhibition [25]: inactive
- inhibition [26]: Active
- inhibition [27]: Active
- Activity [28]: 6.11%
- inhibition [29]: Active
- inhibition [30]: Active
- inhibition [31]: Active
- inhibition [32]: inactive
- inhibition [33]: Active
- inhibition [34]: Active
- inhibition [35]: Active
- inhibition [36]: Active
- inhibition [37]: Active
- inhibition [38]: Active
- inhibition [39]: inactive
- inhibition [40]: inactive
- Activity [41]: 8.67%
